Among the data in ChEMBL document CHEMBL1137555, “Aminocyclohexylsulfonamides: discovery of metabolically stable alpha(1a/1d)-selective adrenergic receptor antagonists for the treatment of benign prostatic hyperplasia/lower urinary tract symptoms (BPH/LUTS)” (Bioorg Med Chem Lett, 2007) are half-life and Ki values, retold here.

A word on the half-life: it is the time needed for the level to fall by half in the phase considered. Low readings indicate fast loss, high ones slow loss. For orientation: Ki means a dissociation constant, usually derived from enzyme kinetics or from competition with a known ligand.

Series [1] is described as follows: Metabolic stability in human liver microsomes. Type of series: ADME, Microsome. In outline:
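Human liver microsomal metabolism assay; read-out was half-life (T1/2, min).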
For orientation: Liver microsomes are a subcellular fraction often used to study metabolism.

The target in series [2] is T1, Alpha-1B adrenergic receptor (Homo sapiens, UniProt P35368).
T1 sequence (P35368 whole entry): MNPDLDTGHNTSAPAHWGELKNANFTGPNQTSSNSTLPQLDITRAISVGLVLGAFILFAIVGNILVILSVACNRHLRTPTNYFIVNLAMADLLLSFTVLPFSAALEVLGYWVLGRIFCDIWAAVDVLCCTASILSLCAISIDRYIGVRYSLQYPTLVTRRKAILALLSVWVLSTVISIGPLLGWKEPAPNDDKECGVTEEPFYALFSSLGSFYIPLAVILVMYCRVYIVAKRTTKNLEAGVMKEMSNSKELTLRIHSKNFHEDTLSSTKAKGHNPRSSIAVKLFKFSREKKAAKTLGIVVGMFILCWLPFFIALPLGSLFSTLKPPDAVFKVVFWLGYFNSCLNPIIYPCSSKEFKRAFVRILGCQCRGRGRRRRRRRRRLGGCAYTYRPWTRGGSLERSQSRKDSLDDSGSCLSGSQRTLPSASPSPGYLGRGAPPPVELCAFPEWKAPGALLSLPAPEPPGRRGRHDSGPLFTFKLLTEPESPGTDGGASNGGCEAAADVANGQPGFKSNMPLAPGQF
The series is described as follows: Binding affinity to human cloned adrenergic alpha-1b receptor.

The target in series [3] is T2, Alpha-1D adrenergic receptor (Homo sapiens, UniProt P25100).
T2 sequence (P25100 whole entry): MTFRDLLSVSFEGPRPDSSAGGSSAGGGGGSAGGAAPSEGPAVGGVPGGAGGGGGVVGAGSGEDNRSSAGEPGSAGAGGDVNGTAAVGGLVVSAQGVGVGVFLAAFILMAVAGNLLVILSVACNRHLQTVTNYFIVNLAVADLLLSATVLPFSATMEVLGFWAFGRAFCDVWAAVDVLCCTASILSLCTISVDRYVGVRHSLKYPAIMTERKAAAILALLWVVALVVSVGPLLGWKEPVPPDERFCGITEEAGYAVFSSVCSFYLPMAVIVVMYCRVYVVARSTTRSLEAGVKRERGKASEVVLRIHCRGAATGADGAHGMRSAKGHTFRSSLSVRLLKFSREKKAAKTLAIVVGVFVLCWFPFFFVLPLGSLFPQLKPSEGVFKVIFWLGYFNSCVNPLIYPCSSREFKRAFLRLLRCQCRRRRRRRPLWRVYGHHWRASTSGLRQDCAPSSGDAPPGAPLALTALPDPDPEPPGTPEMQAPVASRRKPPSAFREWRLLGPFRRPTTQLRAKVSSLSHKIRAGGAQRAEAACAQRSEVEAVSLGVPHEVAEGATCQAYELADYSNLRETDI
The experiment in a line: Binding affinity to human cloned adrenergic alpha-1d receptor.

The next series deals with D(2) dopamine receptor (Homo sapiens, UniProt P14416). The series is described as follows: Binding affinity to human cloned dopamine D2 receptor.
Sequence of D(2) dopamine receptor (P14416 whole entry): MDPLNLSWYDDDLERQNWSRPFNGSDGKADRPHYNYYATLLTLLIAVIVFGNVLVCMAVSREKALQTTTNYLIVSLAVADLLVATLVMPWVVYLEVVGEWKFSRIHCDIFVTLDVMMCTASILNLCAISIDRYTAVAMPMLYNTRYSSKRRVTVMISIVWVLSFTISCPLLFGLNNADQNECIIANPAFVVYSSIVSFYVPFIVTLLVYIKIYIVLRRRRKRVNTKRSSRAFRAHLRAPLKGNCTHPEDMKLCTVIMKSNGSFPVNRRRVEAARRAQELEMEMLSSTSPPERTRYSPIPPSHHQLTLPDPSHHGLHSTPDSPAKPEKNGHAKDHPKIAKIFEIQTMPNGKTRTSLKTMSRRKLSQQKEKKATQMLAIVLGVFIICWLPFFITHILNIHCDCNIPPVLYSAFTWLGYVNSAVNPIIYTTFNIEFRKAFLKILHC
Series [4] addresses T3, Alpha-1A adrenergic receptor (Homo sapiens, UniProt P35348).
T3 sequence (P35348 whole entry): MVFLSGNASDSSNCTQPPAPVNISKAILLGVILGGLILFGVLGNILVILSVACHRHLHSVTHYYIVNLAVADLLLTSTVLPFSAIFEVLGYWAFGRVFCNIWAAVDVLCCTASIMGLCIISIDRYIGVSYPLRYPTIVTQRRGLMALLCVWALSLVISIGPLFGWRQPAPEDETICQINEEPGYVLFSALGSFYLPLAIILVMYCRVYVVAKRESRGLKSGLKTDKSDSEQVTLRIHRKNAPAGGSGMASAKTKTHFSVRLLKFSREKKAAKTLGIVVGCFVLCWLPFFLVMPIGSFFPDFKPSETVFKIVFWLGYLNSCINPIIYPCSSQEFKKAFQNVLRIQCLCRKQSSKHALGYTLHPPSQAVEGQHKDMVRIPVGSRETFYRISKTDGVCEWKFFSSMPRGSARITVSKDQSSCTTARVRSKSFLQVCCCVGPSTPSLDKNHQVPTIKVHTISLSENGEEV
The series is described as follows: Binding affinity to human cloned adrenergic Alpha-1A receptor.

Turning to `COc1ccc(C)cc1S(=O)(=O)N[C@H]1CC[C@@H](N2CCN(c3ccccc3OC(C)C)CC2)CC1`, the half-life in series [1] is under 2 min.
`COc1ccc(S(=O)(=O)N[C@H]2CC[C@@H](N3CCN(c4ccccc4OCC(F)(F)F)CC3)CC2)cc1OC`: the half-life in series [1] is 35 min. The inhibitory constant (Ki) was found to be 86 nM in series [2], 0.35 nM in series [3] and 192 nM on D(2) dopamine receptor.
`COc1ccc(F)cc1S(=O)(=O)N[C@H]1CC[C@@H](N2CCN(c3ccccc3OC(C)C)CC2)CC1` came in with a half-life in series [1] of under 2 min.
In series [1], `COc1ccc(S(=O)(=O)N[C@H]2CC[C@@H](N3CCC(c4ccccc4OC(C)C)CC3)CC2)cc1OC` had a half-life of 12 min. For the same molecule, the inhibition constant (Ki) came out at 1.8 nM in series [4], 151 nM in series [2], 1.7 nM in series [3] and 165 nM at D(2) dopamine receptor.
In turn, `CCN([C@H]1CC[C@H](N2CCN(c3ccccc3OC(C)C)CC2)CC1)S(=O)(=O)c1ccc(OC)c(OC)c1` came in with an inhibition constant (Ki) at D(2) dopamine receptor of 2.7 nM.
`COc1ccc(Cl)cc1S(=O)(=O)N[C@H]1CC[C@@H](N2CCN(c3ccccc3OC(C)C)CC2)CC1`: in series [1], the half-life was under 2 min.
Same read-out and setting: for `CC(C)Oc1ccccc1N1CCN([C@H]2CC[C@@H](NS(=O)(=O)c3ccc(Cl)cc3Cl)CC2)CC1` the value was 3.5 min; for `COc1ccc(S(=O)(=O)N[C@H]2CC[C@@H](N3CCC(c4ccccc4OCC(F)(F)F)CC3)CC2)cc1OC`, 56 min.
`COc1ccc(S(=O)(=O)N[C@H]2CC[C@@H](N3CCC(c4ccccc4OCC(F)F)CC3)CC2)cc1OC` displayed a half-life in series [1] of 21 min. Also, the figures for the inhibitory constant (Ki) (in series [2]; in series [3]; at D(2) dopamine receptor) were 278 nM, 8.6 nM and 228 nM, respectively.
The molecule `COc1ccc(S(=O)(=O)N[C@H]2CC[C@@H](N3CCC(c4ccccc4OCCF)CC3)CC2)cc1OC` gave a half-life in series [1] of 20 min. The molecule further returned an inhibition constant (Ki) at D(2) dopamine receptor of 330 nM.
In turn, `CCN([C@H]1CC[C@@H](N2CCN(c3ccccc3OC(C)C)CC2)CC1)S(=O)(=O)c1ccc(OC)c(OC)c1` displayed a Ki at D(2) dopamine receptor of 113 nM.
In the case of `CC(C)Oc1ccccc1N1CCN([C@H]2CC[C@@H](NS(=O)(=O)c3ccc(S(C)(=O)=O)cc3)CC2)CC1`, the half-life in series [1] amounted to 2.5 min.
Turning to `COc1ccc(S(=O)(=O)N[C@H]2CC[C@@H](N3CCN(c4ccccc4OC(C)C)CC3)CC2)cc1OC`, the half-life in series [1] is 4.9 min. Also, the results for the inhibition constant Ki (in series [2]; in series [3]; on D(2) dopamine receptor) were 106 nM, 0.68 nM and 136 nM, respectively.
`COc1ccc(S(=O)(=O)N[C@H]2CC[C@@H](N3CCC(c4ccccc4OC4CC4)CC3)CC2)cc1OC` had a half-life in series [1] of 18 min.
As to `COc1ccc(S(=O)(=O)N[C@H]2CC[C@H](N3CCN(c4ccccc4OCC(F)(F)F)CC3)CC2)cc1OC`, the Ki in series [2] worked out at 39 nM; at D(2) dopamine receptor, 114 nM.
